The sample as a whole holds a higher share of hits than the screen did.
T cruzi growth-1: inhibitors of T. cruzi proliferation; inhibition, % at 8.34 µM; T. cruzi beta-gal in NIH3T3, GalScreen luminescence, 90 h; actives 5.9% (n = 77,000);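 active = mean inhibition above about 93%, with at least 55% of replicates each passing it, limit read from the data, passing the limit was not always enough; inconclusive = only one of those two conditions holds; inactive = neither condition holds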
IDH1 mut inh: blocks human IDH1 R132H reductase activity. inhibition, % at 10 µM. actives 0.18% (n = 70,000). O75874. diaphorase/resazurin fluorescence, 60 min; in the data active = inhibition above about 34%; inconclusive = no clear call, values can overlap the other calls; inactive = below about 11%;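 also: 0% = DMSO and 100% = no enzyme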
GASC1 inh: inhibitors of human demethylase GASC-1 KDM4C | Q9H3R0 | GST-KDM4C 2-372, H3K9me3 peptide, LANCE TR-FRET | inhibition, % at 12.5 µM | actives 0.15% (n = 96,000) | AID 720574;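 active = mean replicate inhibition above about 25%, with at least 55% of replicates also reaching it, limit read from the data, passing the limit was not always enough; inconclusive = only one of those two conditions met; inactive = neither condition met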
Target sequence (Q9H3R0 2-372 limits assumed): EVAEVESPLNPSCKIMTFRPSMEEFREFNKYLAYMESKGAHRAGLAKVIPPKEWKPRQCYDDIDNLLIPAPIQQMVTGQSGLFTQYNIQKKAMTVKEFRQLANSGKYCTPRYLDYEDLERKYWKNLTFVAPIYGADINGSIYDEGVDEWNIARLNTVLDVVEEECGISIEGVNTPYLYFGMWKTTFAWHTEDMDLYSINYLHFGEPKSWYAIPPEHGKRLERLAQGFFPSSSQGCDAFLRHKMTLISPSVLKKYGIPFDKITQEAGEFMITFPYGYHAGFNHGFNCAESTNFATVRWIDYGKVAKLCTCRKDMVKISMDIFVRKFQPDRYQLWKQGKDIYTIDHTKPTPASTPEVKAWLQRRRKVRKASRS
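Material: N-terminal GST-fused human GASC-1 (KDM4C) fragment, residues 2-372. Input: 10 nM enzyme. Incubation: enzyme reaction 30 min, then detection 60 min, both room temperature. Doses: one test concentration per compound. Read-out basis: inhibition from TR-FRET ratio decrease. Detection: LANCE TR-FRET, excitation 340 nm, emissions 618 and 671 nm.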
T cruzi growth-2: Trypanosoma cruzi proliferation inhibition; shares compounds with T cruzi growth-1; T. cruzi beta-gal in NIH3T3, GalScreen luminescence, 90 h; inhibition, % at 8.35 µM; actives 72% (n = 5,600); AID 651739;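 active = mean replicate inhibition above about 95% and at least 55% of replicates individually reaching it, limit read from the data; inconclusive = only one of the two criteria is met; inactive = neither criterion is met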
T cruzi growth-3: inhibitors of T. cruzi proliferation; T. cruzi beta-gal in NIH3T3, GalScreen luminescence, 90 h; actives 21% (n = 5,600); inhibition, % at 2.09 µM; AID 651740; shares compounds with T cruzi growth-1;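 active = mean inhibition above about 95%, with at least 55% of replicates also reaching it, limit read from the data; inconclusive = meets just one of the two conditions; inactive = meets neither condition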;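 also: plate controls were neutral control median for no effect and positive control median for full effect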
NIH3T3 tox: NIH/3T3 (mouse) viability loss; NIH/3T3 viability, CellTiter-Glo ATP luminescence, 90 h; actives 14% (n = 5,600); shares compounds with T cruzi growth-1; cytotoxicity (signal decrease), % at 8.35 µM;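 active = mean signal decrease across replicates above about 35% based on untreated-well scatter, with enough replicates individually passing, limit read from the data; inconclusive = no rule stated though some were filed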;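 also: 0% = median of neutral control wells and 100% = median of positive control wells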
NIH3T3 tox 2: cytotoxicity in mouse NIH/3T3 fibroblasts; NIH/3T3 viability, CellTiter-Glo ATP luminescence, 90 h; AID 651744; inhibition, % at 24.9 µM; actives 56% (n = 5,600); shares compounds with T cruzi growth-1;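 active = mean loss of cell viability signal at or above a set limit, and enough replicates individually reaching it; inconclusive = meets only the mean limit or only the replicate share; inactive = meets neither condition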;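 also: 0% = median of neutral control wells and 100% = median of positive control wells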
* hit, by the source's call; ? = inconclusive; nt = not tested or not shown; + = active, no number.

SMILES	T cruzi growth-1	IDH1 mut inh	GASC1 inh	T cruzi growth-2	T cruzi growth-3	NIH3T3 tox	NIH3T3 tox 2
Cc1cc(C)c(C(=O)Nc2ccc(S(=O)(=O)Nc3cc(C)nc(C)n3)cc2)c(C)c1	nt	0	nt	nt	nt	nt	nt
O=C(Nc1ccc(Cl)cc1)N[C@@H]1CC[C@@H](CCn2cc(-c3ccccc3F)nn2)O[C@H]1CO	105*	0	0	104*	36	26	9
C/C=C/c1cnc2c(c1)C(=O)N([C@@H](C)CO)C[C@@H](C)[C@@H](CN(C)C(=O)Nc1ccccc1F)O2	55	10	17	nt	nt	nt	nt
CC=Cc1ccc2n(c1=O)C[C@H]1[C@H](CO)[C@@H](C(=O)NCc3ccccn3)[C@@H]2N1C (mixture of isomers)	+	nt	1	-18	33	-3	-14
C[C@H]1CN([C@@H](C)CO)S(=O)(=O)c2ccc(/C=C/c3ccccc3)cc2O[C@@H]1CN(C)Cc1ccccc1	95	-5	0	nt	nt	nt	nt
C[C@H]1CN([C@@H](C)CO)S(=O)(=O)c2ccc(C3=CCCCC3)cc2O[C@@H]1CN(C)C(=O)Cc1ccncc1	107*	14	3	105*	68	8	11
C[C@@H]1CN([C@H](C)CO)C(=O)c2cc(/C=C/c3ccccc3)cnc2O[C@@H]1CN(C)S(=O)(=O)c1ccccc1F	84	2	-4	nt	nt	nt	nt
COc1ccc(S(=O)(=O)NCCc2ccc(OC)c(OC)c2)cc1Cl	nt	0	nt	nt	nt	nt	nt
CS(=O)(=O)N(CC(=O)Nc1cc(C(F)(F)F)ccc1Cl)c1ccccc1	nt	0	nt	nt	nt	nt	nt
C[C@@H]1CN([C@H](C)CO)C(=O)c2cccc(NC(=O)C3CCOCC3)c2O[C@H]1CN(C)C(=O)Nc1cccc2ccccc12	103*	nt	0	82	-30	12	?
COc1cccc(OC)c1C(=O)NC(=S)Nc1cccc(-c2nn3c(C)nnc3s2)c1	nt	1	nt	nt	nt	nt	nt
COc1ccc(-c2nc(SCC(=O)Nc3cccc(F)c3)n[nH]2)cc1	nt	0	nt	nt	nt	nt	nt
O=C(CCCN1C(=O)c2ccccc2C1=O)Nc1ccccc1F	nt	0	nt	nt	nt	nt	nt
C=CC1C(=C)CCC2C1CCC1C(C)(C(=O)O)CCCC21C (configuration not stated)	nt	0	nt	nt	nt	nt	nt
CCc1cnc(N2[C@H](C#N)[C@H](c3ccc(C#CC(C)C)cc3)[C@@H]2CO)s1	96*	nt	-1	100*	113*	6	0
COc1cc2nc(SCC(N)=O)n3nc(CCn4c(C)nc5ccccc54)nc3c2cc1OC	nt	1	nt	nt	nt	nt	nt
C[C@@H]1CCCCO[C@H](CN(C)Cc2ccc(C(F)(F)F)cc2)[C@@H](C)CN([C@H](C)CO)C(=O)c2cc(NC(=O)Nc3ccc(F)cc3)ccc2O1	62	nt	0	nt	nt	nt	nt
O=C(C[C@@H]1CC[C@@H]2[C@H](COC[C@H](O)CN2C(=O)Nc2ccc(Cl)c(Cl)c2)O1)NCc1ccc(Cl)c(Cl)c1	107*	nt	-1	100*	74	43*	103*
O=C(CC1(O)C(=O)N(Cc2ccc(Cl)cc2)c2ccc(Cl)cc21)c1ccc2c(c1)OCCO2 (configuration not stated)	nt	0	nt	nt	nt	nt	nt
C[C@H]1CCCCO[C@@H](CN(C)Cc2ccc(C(F)(F)F)cc2)[C@@H](C)CN([C@@H](C)CO)C(=O)c2cc(NC(=O)Nc3ccc(C(F)(F)F)cc3)ccc2O1	?	nt	3	?	113*	38*	0
C[C@@H]1CN([C@@H](C)CO)C(=O)c2cc(NS(C)(=O)=O)ccc2O[C@@H](C)CCCCO[C@H]1CN(C)S(=O)(=O)c1cn(C)cn1	107*	0	0	99*	37	8	8
OC[C@@H]1[C@H](c2ccc(-c3cccc(F)c3)cc2)[C@@H]2CN(CCC(F)(F)F)CCCCN12	91	nt	0	nt	nt	nt	nt
Cc1ccc(C2CC(=O)NC(SCC(=O)OC(C)C)=C2C#N)cc1 (configuration not stated)	nt	-1	nt	nt	nt	nt	nt
C[C@H]1CN([C@@H](C)CO)S(=O)(=O)c2ccc(C#CC(C)(C)O)cc2O[C@@H]1CN(C)Cc1ccncc1	52	0	1	nt	nt	nt	nt
C[C@@H]1CN([C@H](C)CO)C(=O)c2cc(NC(=O)Nc3ccc(F)cc3)ccc2O[C@@H](C)CCCCO[C@H]1CN(C)Cc1ccc(C(F)(F)F)cc1	94	nt	-2	nt	nt	nt	nt

High-throughput results deposited in PubChem BioAssay by Broad Institute.
